In ChEMBL document CHEMBL1221182, “Functional characterization of IRESes by an inhibitor of the RNA helicase eIF4A” (Nat Chem Biol, 2006) one finds IC50 data, which are given here for 18 molecules.

Bounds are passed on as bounds.

The experiment deals with Eukaryotic initiation factor 4A-I (Mus musculus, UniProt P60843). Description: Inhibition of eIF4A-mediated cap-dependent protein synthesis in FF-HCV-Ren mRNA transfected Swiss mouse Krebs2 cell extract by [35S]methionine metabolic labeling study. In a few lines: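 Cell-free translation in Krebs-2 extracts programmed with capped bicistronic FF-HCV-Ren transcript: cap-dependent firefly cistron, HCV IRES-driven renilla cistron. Final mRNA 5 µg ml⁻¹, K⁺ 100 mM, compound titrated. Controls carry a matched final DMSO level. Products labeled with [³⁵S]methionine, separated by 10% SDS-PAGE, and autoradiographed. Luciferase activities are read by luminometer and expressed relative to vehicle reactions.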
Eukaryotic initiation factor 4A-I, sequence (P60843 whole entry): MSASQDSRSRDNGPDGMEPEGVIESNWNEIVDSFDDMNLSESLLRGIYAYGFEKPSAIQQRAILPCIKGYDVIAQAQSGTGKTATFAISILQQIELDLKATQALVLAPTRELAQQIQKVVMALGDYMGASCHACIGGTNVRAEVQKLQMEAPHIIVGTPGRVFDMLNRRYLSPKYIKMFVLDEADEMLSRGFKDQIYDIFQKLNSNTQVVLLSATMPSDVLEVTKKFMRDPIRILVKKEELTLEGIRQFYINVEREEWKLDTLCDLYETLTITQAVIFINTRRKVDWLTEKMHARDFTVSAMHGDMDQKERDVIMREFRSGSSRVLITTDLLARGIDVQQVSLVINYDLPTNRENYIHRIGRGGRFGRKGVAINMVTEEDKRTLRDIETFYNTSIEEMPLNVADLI
By IC50 is commonly meant the point on the concentration scale where inhibition reaches its midpoint. Molecule `CC(=O)O[C@@H]1C[C@@]2(C)[C@@H](CC[C@@H]3[C@@H]2[C@@H](O)C[C@@]2(C)[C@H]3C[C@@H]3O[C@]4(C[C@H](C)C(C)(C)O4)[C@](C)(O)[C@@H]32)C[C@@H]1O` [EPIHIPPURIN 1] had an IC50 above 100 µM.

`CC(=O)O[C@@H]1CC[C@@]2(C)[C@@H](CC[C@@H]3[C@@H]2[C@@H](OC(C)=O)C[C@@]2(C)[C@H]3C[C@@H]3O[C@@]4(C[C@H](C)C(C)(C)O4)[C@](C)(O)[C@@H]32)C1`: the midpoint of inhibition, the IC50, lay at 64 µM.

`C[C@H]1C[C@]2(O[C@H]3C[C@H]4[C@@H]5CC[C@H]6C[C@H](O)[C@H](OC(=O)CCCC(=O)O)C[C@]6(C)[C@H]5[C@@H](O)C[C@]4(C)[C@H]3[C@@]2(C)O)OC1(C)C` displayed an IC50 of 35 µM.

`CC(=O)O[C@H]1C[C@@H]2CC[C@@H]3[C@H]([C@@H](O)C[C@@]4(C)[C@H]3C[C@@H]3O[C@]5(C[C@H](C)C(C)(C)O5)[C@](C)(O)[C@@H]34)[C@@]2(C)C[C@H]1O`: the 50% inhibitory concentration (IC50) was found to be 52 µM.

For the molecule `CC(=O)O[C@@H]1CC[C@@]2(C)[C@@H](CC[C@@H]3[C@@H]2[C@@H](OC(C)=O)C[C@@]2(C)[C@H]3C[C@@H]3O[C@]4(C[C@H](C)C(C)(C)O4)[C@](C)(O)[C@@H]32)C1`, the IC50 is above 100 µM.

In the case of `C[C@H]1C[C@@]2(O[C@H]3C[C@H]4[C@@H]5CC[C@H]6C[C@H](O)[C@H](O)C[C@]6(C)[C@H]5[C@@H](O)C[C@]4(C)[C@H]3[C@@]2(C)O)OC1(C)C`, the concentration for half-maximal inhibition (IC50) is 1.7 µM.

In turn, `CC(=O)O[C@H]1C[C@@H]2CC[C@@H]3[C@H]([C@@H](O)C[C@@]4(C)[C@H]3C[C@@H]3O[C@@]5(C[C@H](C)C(C)(C)O5)[C@](C)(O)[C@@H]34)[C@@]2(C)C[C@H]1O` registered a 50% inhibitory concentration (IC50) of 1.7 µM.

In turn, `C[C@H]1C[C@]2(O[C@H]3C[C@H]4[C@@H]5CC[C@H]6CC(=O)CC[C@]6(C)[C@H]5C(=O)C[C@]4(C)[C@H]3[C@@]2(C)O)OC1(C)C` showed an IC50 above 100 µM.

On to `C[C@H]1C[C@@]2(O[C@H]3C[C@H]4[C@@H]5CC[C@H]6CC(=O)CC[C@]6(C)[C@H]5C(=O)C[C@]4(C)[C@H]3[C@@]2(C)O)OC1(C)C`, for which the midpoint of inhibition, the IC50, lay at 52 µM.

Turning to `C[C@H]1C[C@@]2(O[C@H]3C[C@H]4[C@@H]5CC[C@H]6C[C@H](O)[C@H](OC(=O)CCCC(=O)O)C[C@]6(C)[C@H]5[C@@H](O)C[C@]4(C)[C@H]3[C@@]2(C)O)OC1(C)C`, the IC50 amounted to 2.6 µM.

Take `CC(=O)O[C@@H]1CC[C@@]2(C)[C@@H](CC[C@@H]3[C@@H]2[C@@H](O)C[C@@]2(C)[C@H]3C[C@@H]3O[C@@]4(C[C@H](C)C(C)(C)O4)[C@](C)(O)[C@@H]32)C1`: 10 µM corresponded to half-maximal inhibition (IC50).

In the case of `C[C@H]1C[C@]2(O[C@H]3C[C@H]4[C@@H]5CC[C@H]6C[C@H](O)[C@H](O)C[C@]6(C)[C@H]5[C@@H](O)C[C@]4(C)[C@H]3[C@@]2(C)O)OC1(C)C`, the IC50 stood at 19 µM.

Take `CC(=O)O[C@@H]1CC[C@@]2(C)[C@@H](CC[C@@H]3[C@@H]2[C@@H](O)C[C@@]2(C)[C@H]3C[C@@H]3O[C@]4(C[C@H](C)C(C)(C)O4)[C@](C)(O)[C@@H]32)C1`: the IC50 was above 100 µM.

The molecule `CC(=O)O[C@@H]1C[C@@]2(C)[C@@H](CC[C@@H]3[C@@H]2[C@@H](O)C[C@@]2(C)[C@H]3C[C@@H]3O[C@@]4(C[C@H](C)C(C)(C)O4)[C@](C)(O)[C@@H]32)C[C@@H]1O` came in with an IC50 of 1.5 µM.

In the case of `C[C@H]1C[C@]2(O[C@H]3C[C@H]4[C@@H]5CC[C@H]6C[C@H](O)CC[C@]6(C)[C@H]5C(=O)C[C@]4(C)[C@H]3[C@@]2(C)O)OC1(C)C`, the concentration for half-maximal inhibition (IC50) is above 100 µM.

`C[C@H]1C[C@]2(O[C@H]3C[C@H]4[C@@H]5CC[C@H]6C[C@H](O)CC[C@]6(C)[C@H]5[C@@H](O)C[C@]4(C)[C@H]3[C@@]2(C)O)OC1(C)C` [EPIHIPPURISTANOL] showed a 50% inhibitory concentration (IC50) above 100 µM.

In turn, `C[C@H]1C[C@@]2(O[C@H]3C[C@H]4[C@@H]5CC[C@H]6C[C@H](O)CC[C@]6(C)[C@H]5C(=O)C[C@]4(C)[C@H]3[C@@]2(C)O)OC1(C)C` registered an IC50 of 9 µM.

The molecule `CC(=O)O[C@@H]1CC[C@@]2(C)[C@@H](CC[C@@H]3[C@@H]2[C@@H](O)C[C@]24[C@H](O)O[C@]5(C)[C@H]2[C@H](C[C@@H]34)O[C@]52C[C@H](C)C(C)(C)O2)C1` [HIPPURISTANOHEMIACETAL] yielded a concentration for half-maximal inhibition (IC50) of 91 µM.
